Measured values of several laboratories.
EIF2AK4 S808G C-terminal kinase domain: eIF-2-alpha kinase GCN2, C-terminal kinase domain (EIF2AK4, Homo sapiens, UniProt Q9P2K8, S808G)
EIF2AK4 S808G: eIF-2-alpha kinase GCN2 (EIF2AK4, Homo sapiens, UniProt Q9P2K8, S808G)

O=C(NCC1CCOCC1)c1n[nH]cc1NC(=O)c1c(F)cccc1F
remaining binding (EIF2AK4 S808G C-terminal kinase domain; binding; competition with immobilised ligand; 1 µM): 100%

COc1cnc(Nc2cccc(S(N)(=O)=O)c2)nc1N1CCN(c2ccccc2)CC1
remaining binding (EIF2AK4 S808G C-terminal kinase domain; binding; competition with immobilised ligand; 1 µM): 95%

F[C@@H]1CCN(c2nccc(-c3cnn4ncccc34)n2)C1
remaining binding (EIF2AK4 S808G; binding; 1 µM): 63%

C[C@@H](c1ccc(-n2cnc3c(N)ncnc32)cc1)N1CCc2nn(C)c(Cc3ccccc3)c2C1=O
remaining binding (EIF2AK4 S808G C-terminal kinase domain; binding; competition with immobilised ligand; 0.1 µM): 98%

O=C(NS(=O)(=O)c1ccc(NCC2CCOCC2)c([N+](=O)[O-])c1)c1ccc(N2CCN(Cc3ccc(C(F)(F)F)cc3-c3ccc(Cl)cc3)CC2)cc1Oc1cnc2[nH]ccc2c1
remaining binding (EIF2AK4 S808G C-terminal kinase domain; cell-free assay; competition with immobilised ligand; 1 µM): 85%

CNC(=O)[C@@H]1CC[C@@H](n2c(-c3ccc4cnccc4c3)nc3ccc(C(=O)NCc4cccc(C(N)=O)c4)cc32)C1
remaining binding (EIF2AK4 S808G C-terminal kinase domain; binding; competition with immobilised ligand; 1 µM): 82%

CN(C)c1nccc(-c2cnc3ncccn23)n1
remaining binding (EIF2AK4 S808G; binding; 1 µM): 99%

O=C(c1ccc(Nc2ncc(Cl)c(-c3ccc(Cl)s3)n2)cc1)N1CCC(N2CCCC2)CC1
remaining binding (EIF2AK4 S808G C-terminal kinase domain; binding; competition with immobilised ligand; 1 µM): 0.25%

O=C(NC[C@@H]1[C@H]2CN(C(=O)OCc3cc(C(F)(F)F)cc(C(F)(F)F)c3)C[C@@H]12)c1ccc2[nH]nnc2c1
remaining binding (EIF2AK4 S808G C-terminal kinase domain; cell-free assay; competition with immobilised ligand; 1 µM): 84%

O=C(NCCCN1CCOCC1)c1ccc(Nc2ncc(Cl)c(-c3ccc(Cl)s3)n2)cc1
remaining binding (EIF2AK4 S808G C-terminal kinase domain; binding; competition with immobilised ligand; 1 µM): 0.35%

N[C@H]1CCN(c2nccc(-c3cnn4ncccc34)n2)C1
remaining binding (EIF2AK4 S808G; binding; 1 µM): 100%

O=C(NCCCC1CCCCC1)c1ccc(CNC(=O)c2cnn(-c3ccccc3)c2C(F)(F)F)cc1
remaining binding (EIF2AK4 S808G C-terminal kinase domain; cell-free assay; competition with immobilised ligand; 0.1 µM): 100%

CCN1CCN(Cc2ccc(C(=O)Nc3ccc(C)c(Oc4ccc5c(c4)CC(=O)N5)c3)cc2C(F)(F)F)CC1
remaining binding (EIF2AK4 S808G C-terminal kinase domain; binding; competition with immobilised ligand; 1 µM): 100%

CN(C)c1nccc(-c2cnn3ncccc23)n1
remaining binding (EIF2AK4 S808G; binding; 1 µM): 100%

C[C@@H](c1cccc(C#N)c1)n1cc(Cl)cc(C(N)=O)c1=N
remaining binding (EIF2AK4 S808G C-terminal kinase domain; cell-free assay; competition with immobilised ligand; 1 µM): 50%

Cc1cnn2ncc(-c3ccnc(N(C)C)n3)c2c1
remaining binding (EIF2AK4 S808G; binding; 1 µM): 96%

CCC(=N\O)/C(C)=C/c1ccc(F)cc1
remaining binding (EIF2AK4 S808G C-terminal kinase domain; cell-free assay; competition with immobilised ligand; 1 µM): 70%

O=C(NCCCN1CCOCC1)c1ccc(Nc2nccc(-c3cc4ccccc4s3)n2)cc1
remaining binding (EIF2AK4 S808G C-terminal kinase domain; binding; competition with immobilised ligand; 1 µM): 15%

O=C(O)[C@H]1[C@H](Cn2nnc3ccccc3c2=O)CC[C@@H]1C(=O)c1ccc(OCCC2CCOCC2)cc1
remaining binding (EIF2AK4 S808G C-terminal kinase domain; cell-free assay; competition with immobilised ligand; 1 µM): 55%

C[C@H]1CCN(c2nccc(-c3cnn4ncccc34)n2)C1
remaining binding (EIF2AK4 S808G; binding; 1 µM): 100%

CC(=O)N1CCC(c2ccc(C(=O)NC3=NCCN3)cc2C(F)(F)F)CC1
remaining binding (EIF2AK4 S808G C-terminal kinase domain; cell-free assay; competition with immobilised ligand; 1 µM): 52%

CN1CCN(c2ccc(Nc3nccc(-c4cccc([N+](=O)[O-])c4)n3)cc2C(F)(F)F)CC1
remaining binding (EIF2AK4 S808G; binding; 10 µM): 0.2%
